Apaf-1 act – human Apaf-1 activation | O14727 | activity change, negative = activation, % at 20 µM | 330,000 compounds, 0.31% hits | Apaf-1 apoptosome caspase-3 activation, DEVD-Rh110 fluorescence; active compounds read low;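 active means activity change at or below -40% at 20 µM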
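Material: biochemical Apaf-1 apoptosome reconstitution; Medium: 20 mM HEPES buffer, pH 7.5, containing CHAPS and BSA; Reagent: dATP, cytochrome c, and (Z-DEVD)2-Rh110 caspase-3 substrate; Times: 30 min preincubation, 50 min reaction, room temperature; Signal: Rh110 fluorescence, excitation 480 nm, emission 540 nm; Measure: Caspase-3 activity via Apaf-1.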
Rh110 act interf – Rh110 signal interference in Apaf-1 activator counter-screen. shares compounds with Apaf-1 act. Rh110 fluorescence interference, quenched caspase reaction, Ex480/Em540. fluorescence interference (activity change), % at 20 µM, hits read low. 980 tested, under 10 active;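 active means mean activity change at or below -40% when tested at 20 µM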
Apaf-1 act conf2 – Apaf-1 (human) activation, single-dose confirmed; shares compounds with Apaf-1 act; activity change, negative = activation, % at 20 µM; 980 compounds, 5% hits; AID 504617; reconstituted apoptosome caspase-3 activity, DEVD-Rh110 fluorescence; active compounds read low;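 active means mean activity change at or below -40%, meaning activation of 40% or more, at 20 µM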
Apaf1 act interf – shows fluorescence interference in the Apaf-1 activator assay format; EC50, µM; fluorescence interference counterscreen; AID 588592; 55 tested, under 10 active; shares compounds with Apaf-1 act; call rule not given here
Large screens that a line does not name were inactive (follow-up assays come after a bar, where shown). Not all results are given here.

COc1cc(/C=C/c2cc[n+](C)cc2)ccc1OCC(=O)Nc1ccc(Cl)c(Cl)c1	none
Cc1ccc(Oc2nc(CN3CCOCC3)nc3sc4c(c23)CCC(C)C4)cc1 (configuration not stated)	none
CN1CCc2c(sc(NC(=O)c3ccc(C(=O)c4ccccc4)cc3)c2C(N)=O)C1	none
Cc1ccc(OCC(=O)N(Cc2nnc(-c3ccccc3Cl)o2)C2CC2)cc1C	none
CC1CCCCC1NS(=O)(=O)c1ccc(S(=O)(=O)N2CCN(CCC#N)CC2)cc1 (configuration not stated)	Apaf-1 act -65 | Rh110 act interf inactive | Apaf-1 act conf2 inactive
CCOC(=O)c1c(NC(=O)c2ccco2)n(C2CCCCC2)c2nc3ccccc3nc12	none
COC(=O)c1c(C(=O)OC)c2cccc3cc(-c4ccccc4)c4ccc1c4n32	none
O=C1C=C(Nc2ccccc2)c2ccccc2C1=O	none
Cc1ccc(SCC(=O)Nc2nccs2)cc1	Apaf-1 act -524 | Rh110 act interf inactive | Apaf-1 act conf2 inactive
Cc1ccc(S(=O)(=O)/N=C2\C=C(Nc3ccc(O)cc3)C(=O)c3ccccc32)cc1	none
O=C(CCS(=O)(=O)c1ccc(Br)cc1)NCc1ccc(F)cc1	Apaf-1 act -99.1
COc1cc(C)c2c(c1C=O)Oc1c(c(C)c(O)c3c1C(O)OC3=O)OC2=O (configuration not stated)	none
O=C(N/N=C\c1ccc(-c2ccccc2[N+](=O)[O-])o1)C1COc2ccccc2O1 (configuration not stated)	none
COc1ccc2cc1Oc1ccc(cc1)CC1c3c(cc(OC)c4c3Oc3cc5c(cc3O4)CCNC5C2)CCN1C (configuration not stated)	none
C=CC(=O)Nc1ccc(CN2C(=O)N(c3c(Cl)c(OC)cc(OC)c3Cl)Cc3cnc(NCCCCN(CC)CC)nc32)cc1	none
CC(C)(C)NC(=O)NC(=O)COC(=O)c1nc(-c2ccccc2)n(-c2cccc(C(F)(F)F)c2)n1	Apaf-1 act -47.1 | Rh110 act interf inactive | Apaf-1 act conf2 inactive
COc1ccc(C(=O)Nc2ccc(/C(C)=N/NC(=O)c3ccccc3O)cc2)cc1OC	Apaf-1 act -176.0 | Rh110 act interf inactive | Apaf-1 act conf2 inactive
CC(=O)[C@@H]1[C@@H]2C(=O)N(c3ccc(F)c(Cl)c3)C(=O)[C@@H]2C2c3ccccc3C=CN21 (some centres not stated)	none
CC(=O)c1ccc(NC(=O)c2ccc3nc(-c4ccco4)c(-c4ccco4)nc3c2)cc1	none
Oc1cccc2c(NC(=S)Nc3ccc(OC(F)F)cc3)cccc12	none
O=C1Nc2ccccc2Nc2ccc([N+](=O)[O-])cc21	none
CNC(=S)N(Cc1cc2ccc(OC)cc2[nH]c1=O)CC1CCCO1 (configuration not stated)	Apaf-1 act -183 | Rh110 act interf inactive | Apaf-1 act conf2 inactive
Cn1c(=O)oc2cc(S(=O)(=O)Nc3ccccc3O)ccc21	Apaf-1 act -46.2 | Rh110 act interf inactive | Apaf-1 act conf2 inactive
CCN(CC)C(=O)N1CCN(S(=O)(=O)c2ccccc2)CC1	Apaf-1 act -81 | Rh110 act interf inactive | Apaf-1 act conf2 inactive
COc1ccc2[nH]c3c(C)c4ccncc4c(C)c3c2c1	none
Clc1ccc(CSc2nnc3ccccn23)c(Cl)c1	Apaf-1 act -40 | Rh110 act interf inactive | Apaf-1 act conf2 inactive
CCOC(=O)c1[nH]c2ccc(OC)cc2c1NC(=O)c1nonc1C	Apaf-1 act -144 | Rh110 act interf inactive | Apaf-1 act conf2 inactive
CN(C1=C(NC(=O)c2ccccc2)C(=O)c2ccccc2C1=O)C1CCS(=O)(=O)C1 (configuration not stated)	none
NC1=NC[C@H](Cc2ccccc2)N1CCc1cc(C(F)(F)F)cc(C(F)(F)F)c1	none
Cc1ccc(S(=O)(=O)NC(=O)Nc2ccccc2)cc1	Apaf-1 act -528.6 | Rh110 act interf inactive | Apaf-1 act conf2 inactive
O=C(CCC1CCCCC1)NCCN1C2=NC[C@@H](Cc3ccccc3)N2C[C@H]1Cc1ccc(O)cc1	none
Clc1ccc(C2=Nn3c(nnc3-c3n[nH]c4c3CCC4)SC2)cc1Cl	none
COc1cccc(CN(C)C(=O)c2cc(S(=O)(=O)N3CCCCCC3)ccc2OC)c1	none
CCOc1ccc2[nH]c(=O)c(CN(CC3CCCN3CC)C(=O)NCc3ccccc3)cc2c1 (configuration not stated)	Apaf-1 act -137 | Rh110 act interf inactive | Apaf-1 act conf2 inactive
CCOC(=O)c1[nH]c(=O)c2ccccc2c1O	none
O=C(NC1CC1)C1=C[C@H](c2ccc(C(F)(F)F)cc2)C[C@H](OCCCCO)O1	none
O=C1Cc2ccccc2C(=O)N1Cc1ccccc1	none
Cc1noc(C)c1C(=O)OC(C(=O)NC1CCCC1)c1ccc(F)cc1 (configuration not stated)	Apaf-1 act -52 | Rh110 act interf inactive | Apaf-1 act conf2 inactive
COC(=O)CCC(=O)OC1(C)C(=O)C=C2C=C(C3CC3)N(CCCOC(C)C)C=C2C1=O (configuration not stated)	none
CC(=O)c1ccc(NC(=S)Nc2cccc3cnccc23)cc1	none
CCN1CCN(c2ccc(S(=O)(=O)N3CCCCC3)cc2NC(=O)/C=C/c2ccc(OC(F)F)cc2)CC1	none
CSc1nncc(/C(C)=N\Nc2cccc(C)c2)n1	none
Cc1ccccc1Cn1cc(/C=N/n2cnnc2)c2ccccc21	Apaf-1 act -57 | Rh110 act interf inactive | Apaf-1 act conf2 inactive
O=C(OCc1cc(Cl)ccc1OC(F)F)c1ccc([N+](=O)[O-])o1	none
COC(=O)C1=C(C)N(Cc2ccccc2)C(=NCCc2cccnc2)N[C@H]1c1ccc(Br)cc1	none
CCOc1ccc(-n2nc3ccc(N)cc3n2)cc1	none
O=C(COC(=O)/C=C/c1ccc(OC(F)F)cc1)NC1CCCCCC1	Apaf-1 act -64 | Rh110 act interf inactive | Apaf-1 act conf2 inactive
Cc1nn(-c2ccccc2)c2c1C(c1ccccc1)C(C#N)=C(N)O2 (configuration not stated)	none
Cc1ccc(NC(=O)CCC(=O)OCc2ccc(Br)cc2)cc1	Apaf-1 act -46 | Rh110 act interf inactive | Apaf-1 act conf2 inactive
CC(C(=O)O)N1C(=O)/C(=C/C=C/c2ccco2)SC1=S (configuration not stated)	none
C#CCOCCOCCOCCNc1nc(N2CCN(C(=O)CCCCCCCCCCNC(=O)[C@H]([C@@H](C)CC)n3cc(CCCCN=C(N)N)nn3)CC2)nc(N2CCN(C(=O)CCCCCCCCCCNC(=O)[C@H](CCCCN)n3cc(C[C@@H](C)CC)nn3)CC2)n1	none
CCOC(=O)CSc1nc2cc(C(=O)NCc3ccco3)ccc2c(=O)n1-c1ccc(F)cc1	Apaf-1 act -105.2 | Rh110 act interf inactive | Apaf-1 act conf2 inactive
